Source: PubChem BioAssay (The Scripps Research Institute Molecular Screening Center)
An excerpt weighted towards active compounds, which were near 2% of everything screened.
CHRM1 antagonist: human CHRM1 antagonism; inhibition, % at 3 µM; CHO-K1 hM1, Fluo-8 calcium fluorescence, ACh EC80 antagonist; P11229; AID 588852; 1.3% of 360,000 active;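 active = percent inhibition above its own plate's cutoff, namely the mean of that plate's compound wells plus 3 SD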;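 note: peak over basal fluorescence ratio during 140 s after agonist addition; 0% = ACh EC80 plus DMSO and 100% = DMSO alone without agonist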
Target sequence (P11229 whole entry, looked up): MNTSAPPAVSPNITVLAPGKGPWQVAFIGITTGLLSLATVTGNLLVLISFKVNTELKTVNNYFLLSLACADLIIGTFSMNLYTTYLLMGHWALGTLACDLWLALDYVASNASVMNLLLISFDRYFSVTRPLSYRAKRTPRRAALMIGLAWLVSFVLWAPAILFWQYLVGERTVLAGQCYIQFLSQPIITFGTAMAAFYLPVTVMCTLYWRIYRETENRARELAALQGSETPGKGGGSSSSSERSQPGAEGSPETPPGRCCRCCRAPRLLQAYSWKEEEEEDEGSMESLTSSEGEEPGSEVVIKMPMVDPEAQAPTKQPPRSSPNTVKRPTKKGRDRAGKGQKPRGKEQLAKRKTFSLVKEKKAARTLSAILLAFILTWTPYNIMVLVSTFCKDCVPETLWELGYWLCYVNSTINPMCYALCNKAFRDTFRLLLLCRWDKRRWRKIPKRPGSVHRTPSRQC
M5 ag: CHRM5 agonism in calcium assay; 0.19% of 360,000 active; P08912; CHO-K1 hM5 cells, Fluo-8 calcium fluorescence; 0% DMSO wells, 100% maximal acetylcholine response; activation, % at 3 µM;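 active = activation above the run's mean over test compounds plus 3 SD, cut at about 23% in these data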;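 note: signal is peak over basal fluorescence ratio across the kinetic read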
M1 PAM: potentiates human M1 receptor response to acetylcholine. CHO-K1 hM1, Fluo-8 calcium fluorescence, ACh EC20; 0% = ACh EC20, 100% = maximal ACh. activation, % at 3 µM. 0.088% of 360,000 active. P11229; in the data active = activation above about 19%, passing the limit was not always enough
M1 ag: agonists of human M1 muscarinic receptor | P11229 | CHO-K1 hM1, Fluo-8 calcium fluorescence, agonist mode; 0% DMSO, 100% acetylcholine EC100 | activation, % at 3 µM | 0.33% of 360,000 active | AID 588814;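 active = activation above the run's mean compound activation plus 3 SD, cut at about 16% in these data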;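 note: peak over basal fluorescence ratio within a 140 s kinetic read after compound addition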
CHRM5 antagonist: CHRM5 antagonism in calcium assay; CHO-hM5 cells, Fluo-8 calcium fluorescence, ACh EC80; inhibition, % at 3 µM; 0.59% of 360,000 active; AID 624040;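 active = inhibition above a per-plate cutoff, the mean of that plate's test compounds plus 3 SD, cut at about 27% in these data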;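 note: 0% = acetylcholine EC80 with DMSO and 100% = DMSO without agonist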
CHRM5 PAM: potentiates acetylcholine response at human M5 receptor | P08912 | activation, % at 3 µM | CHO-K1 hM5, Fluo-8 calcium, ACh EC20 PAM; 0% = ACh EC20, 100% = ACh EC100 | 0.3% of 360,000 active | AID 624038;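 active = activation above the run cutoff, the mean activation of all test compounds plus 3 SD, cut at about 18% in these data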
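System: CHO-K1 cell line with stable human muscarinic M5 receptor expression | Also added: EC20 acetylcholine as agonist stimulus | Compound: One concentration, 3 µM final (nominal) | Timing: Fluo-8 loading 80 min at 37 °C plus 30 min room temperature | Measured by: Fluo-8 calcium dye fluorescence, kinetic read | Read-out basis: % activation, ACh-normalized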
Active calls of the source: *; · = no result shown.

SMILES | CHRM1 antagonist | M5 ag | M1 PAM | M1 ag | CHRM5 antagonist | CHRM5 PAM
CC1OC(=O)c2cc3ccccc3nc21 (stereo not given) | -8 | 0 | -1 | -2 | -4 | 1
CCOC(=O)N1CCN(c2cc(=O)n(-c3ccccc3C)c(=O)[nH]2)CC1 | 0 | 7 | 5 | -1 | -6 | 3
CN(C)CCNC(=S)NC1CCCCC1 | 0 | -5 | 3 | -15 | -1 | 4
Cc1ccc(S(=O)(=O)N2CCC(N3CCN(C)CC3)CC2)cc1Cl | 42* | -8 | -21 | -14 | 25 | -13
Cc1sc2nc(CN(C(=O)NC3CCCCC3)C3CCCC3)[nH]c(=O)c2c1C | 10 | 2 | -5 | -4 | 6 | -5
O=C(Nc1ccc(Br)cc1)Nc1ccccc1F | -2 | 3 | -2 | -3 | 1 | -11
Fc1ccc(CO/N=C2\CCCc3nonc32)cc1 | -13 | -9 | 11 | -7 | 9 | 14
O=C(Nc1ccc(N2CCOCC2)cc1)Nc1ccc(Cl)c(Cl)c1 | 55* | 15 | -33 | 4 | 39* | -24
CN(C)C=Nc1c(Br)cc(Br)c2nonc12 | 14 | 24* | -19 | 45* | 15 | -14
CC(C)(CNC(=S)NCCc1ccccc1)CNC(=S)NCCc1ccccc1 | 18 | 5 | -10 | -2 | 28* | -17
COc1ccc([C@H]2CC(=O)C=C(c3ccc(F)cc3OCc3ccccc3)C2)cc1 | 6 | 1 | -1 | -2 | 4 | 3
Cc1ccc(S(=O)(=O)NCCC(=O)Nc2cc(F)ccc2C)cc1C | 21* | -3 | -10 | -2 | 21 | -7
COCCNC(=O)Nc1ccc2c(c1)N(C)C(=O)CS2 | -5 | 2 | 9 | -5 | -5 | 1
NC(=NCc1ccc2c(c1)OCO2)NC(=O)c1ccccc1 | 24* | 4 | -10 | -3 | 0 | 6
CC(NC1CCN(Cc2ccccc2)CC1)c1ccc(F)cc1 (stereo not given) | 34* | -1 | -20 | -10 | 0 | 1
C=CCOc1ccccc1CN1CCC(Cc2ccccc2)CC1 | 19 | -13 | -15 | -8 | 11 | -9
CCOC(=O)C1(CCOc2ccccc2)CCN(Cc2ccccc2O)CC1 | -15 | -22 | 7 | -4 | 7 | -16
CN(C)CCCNc1ncnc2c1c(-c1ccccc1)cn2-c1ccccc1 | -1 | -3 | -1 | -11 | -1 | 1
CCC(CC)C(=O)OCC(=O)C1(O)CCC2C3CCC4=CC(=O)CCC4(C)C3C(O)CC21C (stereo not given) | 68* | -6 | -29 | 0 | 12 | -24
COc1cccc(CNC(=O)c2ccc(S(=O)(=O)N3CCOCC3)cc2)c1 | -3 | 0 | 9 | -4 | 7 | -4
CCN(CC)CCNC(=O)Cn1nc(-c2ccccc2)c2ccccc2c1=O | 9 | -10 | -5 | -6 | 8 | -4
Cc1nc(C(F)(F)F)ccc1C(=O)N1CCC1(C)C(=O)NS(=O)(=O)c1cccc(Cl)c1 (stereo not given) | -13 | 0 | 8 | -2 | 8 | 3
O=C(CN1CCCC1)N1c2ccccc2Sc2ccccc21 | 97* | -10 | -22 | -5 | 59* | -14
O=C(Nc1ccc(OCC(F)(F)C(F)F)c(C(F)(F)F)c1)c1ccccc1O | 20* | 6 | -16 | 5 | 18 | -20
C[N+](C)(C)CC(=O)N/N=C/c1c2ccccc2cc2ccccc12 | -6 | 32* | 7 | 7 | 19 | -12
O=C(Cn1c(=O)cnc2ccccc21)Nc1cc(Cl)ccc1N1CCOCC1 | -11 | -7 | 4 | -6 | 11 | -3
